According to ChEMBL document CHEMBL2384906, “Biological activity, design, synthesis and structure activity relationship of some novel derivatives of curcumin containing sulfonamides” (Eur J Med Chem, 2013):
In brackets after ≈: the same amount, converted by molar mass. Activity calls are given as the source filed them. The rule behind the calls is not given here.

Key:
Bacillus cereus [1] = experiment: Antimicrobial activity against Bacillus cereus MTCC 7350 assessed as diameter of inhibition zone at 80 uM after 24 hrs by Kirby -Baur disc diffusion method; format: functional
Outline: (§1)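 Kirby-Bauer disc diffusion was used. Acetone stocks (160 µM) were serially doubled down to 80, 40 and 20 µM. 4 µL of each went onto 5 mm sterile paper discs, which were dried 30 min at 50 °C. Inoculum was 1.5 × 10⁸ CFU/mL diluted to 3 × 10² CFU/mL, and 50 µL was spread on Mueller-Hinton agar. After 24 h at 37 °C the inhibition-zone diameter was measured. Ciprofloxacin served as positive control.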

Trichoderma viride [2] = experiment: Antifungal activity against Trichoderma viride MTCC 1107 after 48 hrs; format: functional; conditions: MTCC 1107, 48 h
Staphylococcus aureus [3] = experiment: Antimicrobial activity against Staphylococcus aureus ATCC 11632 assessed as diameter of inhibition zone at 40 uM after 24 hrs by Kirby -Baur disc diffusion method; format: functional; outline: as §1
HepG2 = experiment: Cytotoxicity against human HepG2 cells after 24 hrs by MTT assay; format: functional, cell-based
Outline: (§2)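 The MTT assay seeded 5 × 10⁴ cells per well and grew them 24 h in RPMI 1640 with compound at 2.5–200 µM. Medium without cells was the blank and adriamycin the positive control. MTT was added for 4 h at 37 °C, formazan was solubilised, and absorbance was read at 570 nm. IC50 is the concentration that cuts viability 50% against untreated cells.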

Aspergillus flavus [4] = experiment: Antifungal activity against Aspergillus flavus MTCC 1021 after 48 hrs; format: functional
Pseudomonas aeruginosa [5] = experiment: Antimicrobial activity against Pseudomonas aeruginosa ATCC 15499 after 24 hrs by broth micro serial dilution method; format: functional; conditions: ATCC 15499, 24 h
Outline: (§3)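 This was broth microdilution in autoclaved Mueller-Hinton broth. 150 µL of compound per well was serially diluted […], and 50 µL of test organism was added. Plates were incubated 24 h at 37 °C and optical density was read.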

Aspergillus flavus [6] = experiment: Antifungal activity against Aspergillus flavus MTCC 1021 assessed as zone of inhibition at 80 uM after 48 hrs by disc diffusion method; format: functional
Outline: (§4)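 Spores from 4-day potato dextrose agar cultures, suspended in sterile water at 1.5 × 10⁵ CFU/mL. 0.2 mL was spread on potato dextrose agar. 5 mm filter-paper discs soaked with test compound were laid on the lawn. Incubation was 48 h at 28 °C, then the inhibition zone was measured in mm. Fluconazole was the positive control and acetone the negative control.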

Escherichia coli [7] = experiment: Antimicrobial activity against Escherichia coli ATCC 35218 assessed as diameter of inhibition zone at 80 uM after 24 hrs by Kirby -Baur disc diffusion method; format: functional; conditions: ATCC 35218, 24 h, read-out: DIZ; outline: as §1
Pseudomonas aeruginosa [8] = experiment: Antimicrobial activity against Pseudomonas aeruginosa ATCC 15499 assessed as diameter of inhibition zone at 80 uM after 24 hrs by Kirby -Baur disc diffusion method; format: functional; outline: as §1
Aspergillus niger [9] = experiment: Antifungal activity against Aspergillus niger MTCC 1108 assessed as zone of inhibition at 80 uM after 48 hrs by disc diffusion method; format: functional; outline: as §4
Salmonella typhi [10] = experiment: Antimicrobial activity against Salmonella typhi ATCC 23564 after 24 hrs by broth micro serial dilution method; format: functional, Salmonella enterica subsp. enterica serovar Typhi; conditions: Salmonella enterica, ATCC 23564, 24 h
Staphylococcus aureus [11] = experiment: Antimicrobial activity against Staphylococcus aureus ATCC 11632 assessed as diameter of inhibition zone at 20 uM after 24 hrs by Kirby -Baur disc diffusion method; format: functional; outline: as §1
Escherichia coli [12] = experiment: Antimicrobial activity against Escherichia coli ATCC 35218 assessed as diameter of inhibition zone at 20 uM after 24 hrs by Kirby -Baur disc diffusion method; format: functional; outline: as §1
HeLa = experiment: Cytotoxicity against human HeLa cells after 24 hrs by MTT assay; format: functional, cell-based; outline: as §2
HCT-116 = experiment: Cytotoxicity against human HCT116 cells after 24 hrs by MTT assay; format: functional, cell-based; outline: as §2
Curvularia lunata [13] = experiment: Antifungal activity against Curvularia lunata MTCC 581 assessed as zone of inhibition at 40 uM after 48 hrs by disc diffusion method; format: functional; conditions: MTCC 581, 48 h, read-out: IZ; outline: as §4
Trichoderma viride [14] = experiment: Antifungal activity against Trichoderma viride MTCC 1107 assessed as zone of inhibition at 40 uM after 48 hrs by disc diffusion method; format: functional; conditions: MTCC 1107, 48 h, read-out: IZ; outline: as §4
Salmonella typhi [15] = experiment: Antimicrobial activity against Salmonella typhi ATCC 23564 assessed as diameter of inhibition zone at 80 uM after 24 hrs by Kirby -Baur disc diffusion method; format: functional, Salmonella enterica subsp. enterica serovar Typhi; conditions: Salmonella enterica, ATCC 23564, 24 h; read-out: DIZ
QG-56 = experiment: Cytotoxicity against human QG56 cells after 24 hrs by MTT assay; format: functional, cell-based; outline: as §2
Curvularia lunata [16] = experiment: Antifungal activity against Curvularia lunata MTCC 581 assessed as zone of inhibition at 20 uM after 48 hrs by disc diffusion method; format: functional; outline: as §4
Escherichia coli [17] = experiment: Antimicrobial activity against Escherichia coli ATCC 35218 after 24 hrs by broth micro serial dilution method; format: functional; conditions: ATCC 35218, 24 h; outline: as §3
Pseudomonas aeruginosa [18] = experiment: Antimicrobial activity against Pseudomonas aeruginosa ATCC 15499 assessed as diameter of inhibition zone at 20 uM after 24 hrs by Kirby -Baur disc diffusion method; format: functional; outline: as §1
Curvularia lunata [19] = experiment: Antifungal activity against Curvularia lunata MTCC 581 assessed as zone of inhibition at 80 uM after 48 hrs by disc diffusion method; format: functional; conditions: MTCC 581, 48 h, read-out: IZ; outline: as §4
Escherichia coli [20] = experiment: Antimicrobial activity against Escherichia coli ATCC 35218 assessed as diameter of inhibition zone at 40 uM after 24 hrs by Kirby -Baur disc diffusion method; format: functional; outline: as §1
Mus musculus = experiment: Antiinflammatory activity in mouse assessed as inhibition of carrageenan-induced increase in paw volume at 200 mg/kg administered 1 hr prior to carrageenan challenge measured after 3 hrs relative to control; format: functional
Outline: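 Mice were fasted 2 h and placed in groups of five. Controls received saline i.p. Phenylbutazone was given at 100 mg/kg i.p., curcumin at 200 mg/kg i.p., and derivatives at 200 mg/kg. After 1 h, 0.1 mL of 1% carrageenan in saline was injected subplantar into the right hind paw. Paw volume was followed by plethysmometer for 3 h, and % inhibition was calculated as (Vc − Vt)/Vc × 100.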

Salmonella typhi [21] = experiment: Antimicrobial activity against Salmonella typhi ATCC 23564 assessed as diameter of inhibition zone at 40 uM after 24 hrs by Kirby -Baur disc diffusion method; format: functional, Salmonella enterica subsp. enterica serovar Typhi
Aspergillus niger [22] = experiment: Antifungal activity against Aspergillus niger MTCC 1108 after 48 hrs; format: functional
Curvularia lunata [23] = experiment: Antifungal activity against Curvularia lunata MTCC 581 after 48 hrs; format: functional; conditions: MTCC 581, 48 h
Staphylococcus aureus [24] = experiment: Antimicrobial activity against Staphylococcus aureus ATCC 11632 assessed as diameter of inhibition zone at 80 uM after 24 hrs by Kirby -Baur disc diffusion method; format: functional; conditions: ATCC 11632, 24 h, read-out: DIZ; outline: as §1
Trichoderma viride [25] = experiment: Antifungal activity against Trichoderma viride MTCC 1107 assessed as zone of inhibition at 80 uM after 48 hrs by disc diffusion method; format: functional; conditions: MTCC 1107, 48 h, read-out: IZ; outline: as §4
Salmonella typhi [26] = experiment: Antimicrobial activity against Salmonella typhi ATCC 23564 assessed as diameter of inhibition zone at 20 uM after 24 hrs by Kirby -Baur disc diffusion method; format: functional; conditions: Salmonella enterica subsp. enterica serovar Typhi
Pseudomonas aeruginosa [27] = experiment: Antimicrobial activity against Pseudomonas aeruginosa ATCC 15499 assessed as diameter of inhibition zone at 40 uM after 24 hrs by Kirby -Baur disc diffusion method; format: functional; conditions: ATCC 15499, 24 h, read-out: DIZ; outline: as §1
Trichoderma viride [28] = experiment: Antifungal activity against Trichoderma viride MTCC 1107 assessed as zone of inhibition at 20 uM after 48 hrs by disc diffusion method; format: functional; outline: as §4
Staphylococcus aureus [29] = experiment: Antimicrobial activity against Staphylococcus aureus ATCC 11632 after 24 hrs by broth micro serial dilution method; format: functional; conditions: ATCC 11632, 24 h; outline: as §3
Bacillus cereus [30] = experiment: Antimicrobial activity against Bacillus cereus MTCC 7350 after 24 hrs by broth micro serial dilution method; format: functional; outline: as §3
Bacillus cereus [31] = experiment: Antimicrobial activity against Bacillus cereus MTCC 7350 assessed as diameter of inhibition zone at 40 uM after 24 hrs by Kirby -Baur disc diffusion method; format: functional; outline: as §1
Bacillus cereus [32] = experiment: Antimicrobial activity against Bacillus cereus MTCC 7350 assessed as diameter of inhibition zone at 20 uM after 24 hrs by Kirby -Baur disc diffusion method; format: functional; outline: as §1
[33] = ATCC 35218, 24 h, read-out: DIZ

SMILES | MIC (Trichoderma viride [2]) [µM] | IC50 (HepG2) | MIC (Pseudomonas aeruginosa [5]) [µM] | inhibition zone (IZ) (Aspergillus flavus [6]) | zone of inhibition at 80 µM (Escherichia coli [7]) [mm] | inhibition zone (IZ) (Aspergillus niger [9]) | MIC (Salmonella typhi [10]) [µM] | diameter of the inhibition zone (DIZ) (Staphylococcus aureus [11]) | IC50 (HeLa) | IC50 (HCT-116) | zone of inhibition at 40 µM (Curvularia lunata [13]) [mm] | zone of inhibition at 40 µM (Trichoderma viride [14]) [mm] | zone of inhibition at 80 µM (Salmonella typhi [15]) [mm] | IC50 (QG-56) | MIC (Escherichia coli [17]) [µM] | zone of inhibition at 80 µM (Curvularia lunata [19]) [mm] | inhibition in vivo at 200 mg/kg (Mus musculus) [%] | MIC (Curvularia lunata [23]) [µM] | zone of inhibition at 80 µM (Staphylococcus aureus [24]) [mm] | zone of inhibition at 80 µM (Trichoderma viride [25]) [mm] | further results
COc1ccc(NS(=O)(=O)c2ccc(/N=N/c3c(/C=C/c4ccc(O)c(OC)c4)noc3/C=C/c3ccc(O)c(OC)c3)cc2)nn1 | > 80 | Not Active | 80 (≈ 52.5 µg/mL) | inactive | 11 | inactive | 80 (≈ 52.5 µg/mL) | inactive | Not Active | Not Active | 9 | 9 | 14 | Not Active | > 80 | 11 | 48.3 | > 80 | 10 | 11 | diameter of the inhibition zone (DIZ) (Bacillus cereus [1]): inactive; diameter of the inhibition zone (DIZ) (Staphylococcus aureus [3]): inactive; MIC (Aspergillus flavus [4]; MTCC 1021, 48 h): > 80 µM; zone of inhibition at 80 µM (Pseudomonas aeruginosa [8]; ATCC 15499, 24 h, read-out: DIZ): 13 mm; diameter of the inhibition zone (DIZ) (Escherichia coli [12]): inactive; inhibition zone (IZ) (Curvularia lunata [16]): inactive; diameter of the inhibition zone (DIZ) (Pseudomonas aeruginosa [18]): inactive; diameter of the inhibition zone (DIZ) (Escherichia coli [20]): inactive; zone of inhibition at 40 µM (Salmonella typhi [21]; Salmonella enterica, ATCC 23564, 24 h, read-out: DIZ): 9 mm; MIC (Aspergillus niger [22]; MTCC 1108, 48 h): > 80 µM; diameter of the inhibition zone (DIZ) (Salmonella typhi [26]): inactive; zone of inhibition at 40 µM (Pseudomonas aeruginosa [27]): 9 mm; inhibition zone (IZ) (Trichoderma viride [28]): inactive; MIC (Staphylococcus aureus [29]): > 80 µM; MIC (Bacillus cereus [30]): inactive
COc1ccc(NS(=O)(=O)c2ccc(/N=N/c3c(/C=C/c4ccc(O)c(OC)c4)nn(-c4ccccc4)c3/C=C/c3ccc(O)c(OC)c3)cc2)nn1 | 40 (≈ 29.3 µg/mL) | > 100 µM | > 80 | inactive | 11 | inactive | > 80 | inactive | 50 µM | Not Active | 16 | 16 | 10 | 100 µM | > 80 | 19 | 45.1 | 20 (≈ 14.6 µg/mL) | 9 | 19 | zone of inhibition at 80 µM (Bacillus cereus [1]; MTCC 7350, 24 h, read-out: DIZ): 9 mm; zone of inhibition at 40 µM (Staphylococcus aureus [3]; ATCC 11632, 24 h, read-out: DIZ): 7 mm; MIC (Aspergillus flavus [4]): inactive; diameter of the inhibition zone (DIZ) (Pseudomonas aeruginosa [8]): inactive; diameter of the inhibition zone (DIZ) (Bacillus cereus [31]): inactive; zone of inhibition at 20 µM (Escherichia coli [12]; [33]): 8 mm; zone of inhibition at 20 µM (Curvularia lunata [16]; MTCC 581, 48 h, read-out: IZ): 12 mm; diameter of the inhibition zone (DIZ) (Bacillus cereus [32]): inactive; zone of inhibition at 40 µM (Escherichia coli [20]; [33]): 9 mm; diameter of the inhibition zone (DIZ) (Salmonella typhi [21]; Salmonella enterica subsp. enterica serovar Typhi): inactive; MIC (Aspergillus niger [22]): inactive; diameter of the inhibition zone (DIZ) (Salmonella typhi [26]): inactive; zone of inhibition at 20 µM (Trichoderma viride [28]; MTCC 1107, 48 h, read-out: IZ): 12 mm; MIC (Staphylococcus aureus [29]): > 80 µM; MIC (Bacillus cereus [30]; MTCC 7350, 24 h): > 80 µM
